Bioassay records from PubChem.
STAT1 inh = reduces IFN-gamma driven STAT1 reporter signal. NIH 3T3 STAT1-luciferase reporter, luminescence. inhibition, % at 5.5 µM. 0.35% of 200,000 active;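 active = inhibition above a set limit, the mean inhibition across all tested compounds plus 3 SD, cut at about 34% in these data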;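 also: 0% = IFN-gamma with DMSO and 100% = IFN-gamma with 300 µM nifuroxazide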
TRAIL sens C8 = sensitizes caspase-8 expressing cells to TRAIL. inhibition (viability loss, TRAIL sensitization), % at 10 µM. 1% of 360,000 active. NB7+C8 cells + TRAIL, ATPlite viability luminescence;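 active = compounds causing at least 50% loss of cell viability in the single-dose screen, relative to plate controls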
STAT3 activator = activators of IL-6 induced STAT3 signaling; 0.91% of 190,000 active; activation (% of control), % at 5.6 µM; U3A cells, IL-6 STAT3-luciferase reporter, luminescence; 100% = signal with IL-6 EC80 alone;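 active = activation above the screen-wide mean of compound activation plus 3 SD, cut at about 130% in these data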;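 also: 0% = background luminescence of wells with medium and substrate only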
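System – human U3A cells carrying STAT3-luciferase construct · Probe or stimulus – Interleukin-6, 33 ng/mL · Schedule – compound 1 h, then IL-6 6 h at 37 °C · Signal – luminescence from STAT3-driven luciferase reporter · Evaluation – percent of IL-6-only median luminescence · Benchmarks – IL-6-only high control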
PPC-1+TRAIL kill = compounds killing PPC-1 cancer cells with TRAIL present (potentiator screen, no TRAIL-free arm). PPC-1 cells + TRAIL, ATPLite viability luminescence. cell killing (% activity), % at 4 µM or 5 µM. 0.41% of 220,000 active. AID 1443;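 active = cell killing above 50% in the first pass at 4 µM, then a duplicate retest at 5 µM averaging 50% or more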;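 also: plate controls were cells with TRAIL plus DMSO for no effect and medium-only wells lacking cells for full effect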
STAT3 blocker = inhibitors of IL-6 induced STAT3 signaling. 0.89% of 190,000 active. U3A cells, IL-6 STAT3-luciferase reporter, luminescence; host cell line lacks STAT1. inhibition, % at 5.5 µM;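 active = inhibition above the mean inhibition across all screened compounds plus 3 SD, cut at about 44% in these data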;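 also: 0% = DMSO only wells and 100% = 100 µM nifuroxazide control wells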
The depositor's hits bear a star; . = not tested or not shown. Rows were chosen to be rich in hits. Some 1.8% of all compounds tested hit in one or more screens of this group.

SMILES	STAT1 inh	TRAIL sens C8	STAT3 activator	PPC-1+TRAIL kill	STAT3 blocker
COc1cccc(NC(=O)CN2CCN(C(=O)c3ccco3)CC2)c1	.	0	.	.	.
CC(=O)N(C)c1ccc(N=Nc2ccc3ncccc3c2)cc1	.	62*	.	.	.
CC(=NNc1ccc2ccccc2n1)c1ccccc1O	.	77*	.	.	.
COC(=O)Cn1cnc2c(cnn2-c2ccc(C)cc2)c1=O	.	5	.	.	.
CC(=O)NC(c1ccc(C)cc1)c1cc([N+](=O)[O-])c2cccnc2c1O (stereo not given)	-7	41	104	0	1
O=C(O)CC/C(=C\c1ccccc1[N+](=O)[O-])c1nc2ccccc2s1	-3	32	107	-1	-8
CCOc1ccccc1CNCc1ccc(C(=O)O)cc1	4	5	100	16	9
COc1ccccc1CNC(=O)COc1ccccc1C(=O)c1cnn(-c2ccccc2)c1	.	12	.	.	.
NC1=C(Br)C(=O)c2ncccc2C1=O	.	95*	.	.	.
CCOc1ccc(N(C)S(=O)(=O)c2ccc(C)c(C(=O)Nc3nnc(C4CC4)s3)c2)cc1	.	8	.	.	.
O=[N+]([O-])c1cccc(-c2cn3ccccc3n2)c1	-59	16	93	10	11
CCc1cc2c(CN3CCN(CCO)CC3)cc(=O)oc2cc1O	-6	-18	103	52*	-1
c1ccc(-c2cn3c(n2)-c2ccccc2C3)cc1	-16	69*	68	44	36
O=c1c2ccccc2nc2c3ccccc3cnn12	-37	-1	87	6	19
CN1C(=O)/C(=C2\SC(N)=NC2=O)c2ccccc21	-3	0	90	10	12
COc1ccc(C(C[N+](=O)[O-])c2c(-c3ccccc3)cc3ccccn23)cc1OC (stereo not given)	-7	11	90	10	12
CCCN(C)C1CN(Cc2cn(Cc3cccc(C(F)(F)F)c3)nn2)S(=O)(=O)C1 (stereo not given)	.	-7	.	.	.
Cc1ccc(/C=C2/SC(=O)N(CC(=O)N3CCOCC3)C2=O)s1	-5	-2	101	34	-4
O=S(=O)(NC1c2cccc3cccc(c23)C1N1CCN(CCO)CC1)c1ccccc1 (stereo not given)	-1	-3	134*	22	-30
CC(C)(C)c1ccc(C(O)c2ncc(-c3cccc(F)c3)[nH]2)cc1 (stereo not given)	.	5	.	.	.
Cc1cccc(C)c1NC(=O)CNC(=O)CNC(=O)c1ccc2ccccc2c1	.	-13	.	.	.
O=C(Nc1ncccc1O)c1ccc(Cl)c(S(=O)(=O)N2CCCCC2)c1	.	-12	.	.	.
O=C(CSc1nnc(-c2ccc(Br)cc2)o1)Nc1cccc(C(=O)O)c1	.	63*	.	.	.
CSC(=NS(=O)(=O)c1ccc(N)cc1)NS(=O)(=O)c1cccs1	.	-8	.	.	.
CSCC[C@H](N)C(=O)N1CCC(C(=O)N[C@@H](C)C(=O)NCc2ccc(F)cc2)CC1	.	-2	.	.	.
SMILES	STAT1 inh	TRAIL sens C8	STAT3 activator	PPC-1+TRAIL kill	STAT3 blocker
CC(C)(C)n1nnnc1C(CCc1ccccc1)N1CCN(C/C=C/c2ccccc2)CC1 (stereo not given)	.	-40	.	.	.
Cc1ccc(F)c(S(=O)(=O)NC(=O)C2(C)CCN2C(=O)c2ccc(C(F)(F)F)nc2C)c1 (stereo not given)	.	2	.	.	.
O=[N+]([O-])c1ccc(N2CCN(Cc3ccccc3)CC2)s1	.	-2	.	.	.
Cc1ccc(C(=O)Nc2ccc3c(c2)OCCO3)cc1	.	84*	.	.	.
CC(C)c1ccc(NC2CCCN(C(=O)c3cccc4nccnc34)C2)cc1 (stereo not given)	.	-14	.	.	.
CC(=O)N1N=C(c2ccco2)CC1c1cccs1 (stereo not given)	7	6	95	-5	9
O=C(COc1ccc(C(F)(F)F)cc1[N+](=O)[O-])Nc1cccc(C(F)(F)F)c1	9	8	96	52*	2
CCCCSc1nnc(-c2cc3c(C(F)(F)F)nn(C)c3s2)n1C	1	-10	94	9	13
O=C(Nc1ccc(C(=O)O)cc1)Nc1ccc([N+](=O)[O-])cc1	.	-13	.	.	.
CC(=O)N1CCN(S(=O)(=O)c2cccc(C(=O)N3CCN(S(=O)(=O)c4c(C)c(C)cc(C)c4C)CC3)c2)CC1	.	0	.	.	.
CCN1CCN(c2c(Cl)cccc2NC(=O)c2ccc([N+](=O)[O-])o2)CC1	.	59*	.	.	.
NC(Cc1ccc(C(F)(F)F)cc1)c1csc(NC(=O)Nc2ccccc2Cc2ccccc2)n1 (stereo not given)	.	79*	.	.	.
CN(C)c1ccc(C2NC(=O)c3ccccc3N2)cc1 (stereo not given)	.	65*	.	.	.
CCC(=O)NC(c1ccc(C)cc1)c1cc([N+](=O)[O-])c2cccnc2c1O (stereo not given)	13	54*	96	23	3
COc1ccc(N2CCN(c3nc4cc(C)ccc4cc3C=O)CC2)cc1	.	10	.	.	.
CC(=O)n1cc(C2CC(=O)OC3=C2CC(=O)C(C)(C)C3)c2ccccc21 (stereo not given)	.	4	.	.	.
O=C(CSc1nc(O)c(C2CCCCC2)c(=O)[nH]1)Nc1ccc(F)cc1	.	0	.	.	.
COc1cc(/C=N/NS(=O)(=O)c2ccc(C)cc2)ccc1OCc1ccc(C(=O)O)cc1	85*	15	56	19	54*
C/C=C(/C)C(=O)OC1CC(C)(C)C[C@H]2C3=CC[C@@H]4[C@@]5(C)CCC(O[C@@H]6O[C@@H](C(=O)O)[C@@H](O)C(O[C@@H]7OC[C@H](O)[C@@H](O)[C@@H]7O[C@@H]7OC(CO)C(O)[C@@H](O)[C@@H]7O)C6O[C@@H]6OC(CO)C(O)C(O)C6O)[C@@](C)(CO)[C@@H]5CC[C@]4(C)[C@]3(C)CC(O)[C@@]12CO (stereo not given in full)	.	-3	.	.	.
CCCNC(=O)C1(C)CCN(C(=O)c2cc(F)cc(F)c2)C1 (stereo not given)	.	-8	.	.	.
Cc1cc(C(=O)Cn2nc(C(=O)O)c3ccccc3c2=O)c(C)n1-c1ccccc1	-8	76*	91	48	15
Cc1cc(Br)ccc1OCCCCNCCO	-5	53*	108	-4	-9
Cc1ccc(/C(N)=N/OC(=O)c2cc(-c3ccccc3)nc3ccccc23)cc1	-5	81*	93	-17	14
O=C(O)C(=O)/C(=C\c1ccc(Cl)cc1)c1ccc2ccccc2n1	-34	7	147*	26	-45
Cc1cc(C)c(C(=O)Cn2nc(C(=O)O)c3ccccc3c2=O)cc1C	.	11	.	4	.
SMILES	STAT1 inh	TRAIL sens C8	STAT3 activator	PPC-1+TRAIL kill	STAT3 blocker
O=[N+]([O-])c1c(Nc2ccccc2O)cc(Cl)c2nonc12	.	71*	.	.	.
Cc1ccccc1Oc1cc(-n2ncc(Cl)c(Cl)c2=O)ncn1	-5	97*	103	18	-5
COc1ccc(N2Cc3ccccc3C2=O)cc1	.	67*	.	.	.
CC(C)(C)c1cc[n+](C2=C([O-])c3ccccc3C(=O)/C2=N\S(=O)(=O)c2cccs2)cc1	.	54*	.	14	.
CC(=O)Oc1ccc2c(c1)C(=O)CCCCCC(=O)O2	.	3	.	.	.
COc1ccc(/C=N/Nc2ncccc2[N+](=O)[O-])c(OC)c1	57*	7	41	-3	74*
CCCCOCCCNC(=O)C[C@@H]1C[C@@]2(C(=O)OCC)CCCC=C2N(Cc2ccc(Cl)cc2Cl)C1=O	.	-6	.	.	.
O=C(N/N=C1\CCc2ccccc21)c1ccccc1O	-4	63*	76	54*	24
COCCCNc1ccn2nc(-c3ccccc3)cc2n1	.	53*	.	.	.
